The subject of test [1] is A549. The test is described as follows: Cytotoxicity against human A549 cells assessed as reduction in cell viability after 72 hrs by MTT assay. It is filed as functional, cell-based. In short, it runs like this:
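MTT viability screen in A549 cells with 72 h compound exposure; value reported as IC50.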
In general terms: Tetrazolium assays rely on reduction of a dye to a coloured formazan, in cell work by metabolically active cells.

Test [2] has as its system A549. The test can be described thus: Induction of morphological changes in human A549 cells assessed as appearance of rounded cell at 10 to 100 uM after 24 hrs. Type of test: functional, cell-based. In short, it runs like this: (§1)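 A549 cells treated 24 h at 10, 50 or 100 μM, then photographed to assess rounding and vacuole appearance.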
Test [3] deals with A549. The test can be described thus: Induction of morphological changes in human A549 cells assessed as increase in vacuole appearance at 10 to 100 uM after 24 hrs. It is filed as functional, cell-based. In short, it runs like this:
as §1

For test [4], the system named is A549. The test can be described thus: Induction of apoptosis in human A549 cells assessed as viable cells at 10 uM after 24 hrs by Annexin V/7-AAD staining based flow cytometry (reference value: 89.95%). It is filed as functional. Particulars: A549, 24 h, read-out: Activity.
Test [5] deals with A549. The test is described as follows: Induction of cell morphological changes in human A549 cells at 10 to 100 uM after 3 hrs. Type of test: functional, cell-based.
Test [6] deals with A549. The test can be described thus: Induction of apoptosis in human A549 cells assessed as viable cells at 50 uM after 24 hrs by Annexin V/7-AAD staining based flow cytometry (reference value: 89.95%). Particulars: A549, 24 h, read-out: Activity. Type of test: functional. For orientation: Flow cytometry measures light scatter and fluorescence of single cells or particles in a stream.

The test system of test [7] is A549. The test can be described thus: Induction of apoptosis in human A549 cells assessed as viable cells at 100 uM after 24 hrs by Annexin V/7-AAD staining based flow cytometry (reference value: 89.95%). Type of test: functional. The conditions noted are these: A549, 24 h, read-out: Activity.
For test [8], the system named is A549. The test can be described thus: Induction of apoptosis in human A549 cells assessed as early apoptotic cells at 10 uM after 24 hrs by Annexin V/7-AAD staining based flow cytometry (reference value: 8.55%). Type of test: functional.
Test [9] deals with A549. The test can be described thus: Induction of apoptosis in human A549 cells assessed as early apoptotic cells at 50 uM after 24 hrs by Annexin V/7-AAD staining based flow cytometry (reference value: 8.55%). Type of test: functional.
Test [10] relates to A549. The test is described as follows: Induction of apoptosis in human A549 cells assessed as early apoptotic cells at 100 uM after 24 hrs by Annexin V/7-AAD staining based flow cytometry (reference value: 8.55%). It is filed as functional.
Test [11] has as its system A549. The test is described as follows: Induction of apoptosis in human A549 cells assessed as late apoptotic cells at 10 uM after 24 hrs by Annexin V/7-AAD staining based flow cytometry (reference value: 1.5%). It is filed as functional.
Test [12] relates to A549. The test is described as follows: Induction of apoptosis in human A549 cells assessed as late apoptotic cells at 50 uM after 24 hrs by Annexin V/7-AAD staining based flow cytometry (reference value: 1.5%). Type of test: functional.
The subject of test [13] is A549. The test can be described thus: Induction of apoptosis in human A549 cells assessed as late apoptotic cells at 100 uM after 24 hrs by Annexin V/7-AAD staining based flow cytometry (reference value: 1.5%). It is filed as functional.
Test [14] concerns A549. The test can be described thus: Induction of apoptosis in human A549 cells assessed as dead cells at 10 uM after 24 hrs by Annexin V/7-AAD staining based flow cytometry relative to control. Type of test: functional. In a few lines: (§2)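 A549 cells exposed for 24 h at 10, 50 or 100 μM, then stained with Annexin-V and 7AAD (Annexin-V and Dead Cell assay kit). Dead and apoptotic populations were counted by flow cytometry on a Muse Cell Analyzer and compared with untreated control. Values are averages of three independent experiments with SD.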

For test [15], the system named is A549. The test is described as follows: Induction of apoptosis in human A549 cells assessed as dead cells at 50 uM after 24 hrs by Annexin V/7-AAD staining based flow cytometry relative to control. It is filed as functional. In short, it runs like this:
as §2

Test [16] relates to A549. The test is described as follows: Induction of apoptosis in human A549 cells assessed as dead cells at 100 uM after 24 hrs by Annexin V/7-AAD staining based flow cytometry relative to control. Type of test: functional. In a few lines: as §2
The test system of test [17] is A549. The test is described as follows: Induction of autophagy in human A549 cells after 6 to 24 hrs by MDC-staining based fluorescence imaging analysis. Type of test: functional, cell-based. In short, it runs like this: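 Autophagic vacuoles stained with monodansylcadaverine (MDC). Imaging was done after 24 h at 10, 50 or 100 μM. Relative fluorescence (Ex/Em 335/512 nm) was measured after 6 h at 6.2–100 μM.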

Test [18] relates to A549. The test can be described thus: Induction of apoptosis in human A549 cells assessed as increase in PARP cleavage after 24 hrs by Western blot analysis. Type of test: functional, cell-based. In a few lines: (§3)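 A549 cells exposed 24 h to 10, 50 or 100 μM, then harvested and analysed by Western blot for cleaved PARP and for LC3-II conversion.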
A general note: Immunoblotting shows a protein as a band on a membrane.

Test [19] deals with A549. The test is described as follows: Induction of autophagy in human A549 cells assessed as increase in LC3-2 level at 10 to 100 uM after 24 hrs by Western blot analysis. It is filed as functional, cell-based. In a few lines:
as §3

Test [20] relates to A549. The test can be described thus: Induction of autophagy in human A549 cells at 10 to 100 uM after 24 hrs by MDC-staining based fluorescence imaging analysis in presence of autophagy inhibitor bafilomycin A1. It is filed as functional, cell-based. In short, it runs like this: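 A549 cells co-treated 24 h with 10, 50 or 100 μM plus or minus 10 nM bafilomycin A1. Autophagy was quantified by MDC staining fluorescence. Values are means of three independent experiments with SD.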

In test [21] the test system is A549. The test is described as follows: Induction of apoptosis in human A549 cells assessed as increase in apoptotic cells at 10 to 100 uM after 24 hrs by Annexin V/7-AAD staining based flow cytometry in presence of autophagy inhibitor bafilomycin A1. Type of test: functional, cell-based. In short, it runs like this: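 A549 cells treated 24 h at 10, 50 or 100 μM with or without 10 nM bafilomycin A1. Apoptosis was read by Annexin-V/7AAD on a Muse Cell Analyzer. Values are means of three independent experiments with SD, and significance was tested against control and between ± Baf.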

Where [22] appears, read: Homo sapiens, A549, 72 h, read-out: IC50.

13 compounds from ChEMBL document CHEMBL3792293, “A synthetic 2,3-diarylindole induces cell death via apoptosis and autophagy in A549 lung cancer cells” (Bioorg Med Chem Lett, 2016) can be followed below.

The structures appear in SMILES notation. The source made the active and inactive calls. The rule behind the calls is not given here.

For the compound `O=[N+]([O-])c1ccc(-c2c(-c3ccccc3)[nH]c3ccccc23)cc1`, in the test on A549 [1] (setting [22]), the half-inhibitory concentration (IC50) was found to be 38.4 µM.

Consider `N#Cc1ccc(-c2c(-c3ccccc3)[nH]c3ccccc23)cc1`, for which, in the test on A549 [1] (setting [22]), the IC50 worked out at 18.3 µM.

Take `CC(=O)Nc1ccc(-c2c(-c3ccccc3)[nH]c3ccccc23)cc1`: the IC50 result with A549 [1] (a549) is “ND(Insoluble)”.

With `COc1ccc(-c2c(-c3ccccc3)[nH]c3ccccc23)cc1`, the half-inhibitory concentration (IC50) in the test on A549 [1] (setting [22]) is 30 µM.

For `O=[N+]([O-])c1ccc(-c2[nH]c3ccccc3c2-c2ccccc2)cc1`, the IC50 with A549 [1] (setting [22]) was 24.8 µM.

On to `c1ccc(-c2[nH]c3ccccc3c2-c2ccccc2)cc1`, for which the IC50 with A549 [1] (setting [22]) was 58.7 µM.

For `CC(=O)Nc1ccc(-c2[nH]c3ccccc3c2-c2ccccc2)cc1`, in the test with A549 [1] (a549), the IC50 entry is on record as “ND(Insoluble)”.

`N#Cc1ccc(-c2[nH]c3ccccc3c2-c2ccccc2)cc1`: the IC50 with A549 [1] (setting [22]) stood at 15 µM.

Regarding `Nc1ccc(-c2c(-c3ccccc3)[nH]c3ccccc23)cc1`, in the test on A549 [1] (setting [22]), the IC50 was found to be 83.4 µM.

With `Nc1ccc(-c2[nH]c3ccccc3c2-c2ccccc2)cc1`, the IC50 in the test with A549 [1] (setting [22]) was 54.7 µM.

Consider `COc1ccc(-c2[nH]c3ccccc3c2-c2ccccc2)cc1`, for which the IC50 with A549 [1] (setting [22]) was determined as 288 µM.

Turning to `COC(=O)c1ccc(-c2[nH]c3ccccc3c2-c2ccccc2)cc1`, the 50% inhibitory concentration (IC50) result with A549 [1] (a549) is reported as “ND(Insoluble)”.

Turning to `COC(=O)c1ccc(-c2c(-c3ccccc3)[nH]c3ccccc23)cc1`, the IC50 in the test with A549 [1] (setting [22]) was 5.17 µM. Also, the outcome in the test on A549 [2], in the test with A549 [3], with A549 [5] and with A549 [19] was Active. In addition, the viability at 10 µM in the test on A549 [4] was 82.8%. For the same compound, the viability at 50 µM in the test on A549 [6] stood at 74.5%. Further, the viability at 100 µM with A549 [7] stood at 50.5%. Besides, the Activity came out at 14% with A549 [8]; 17.45% in the test with A549 [9]; 9.7% with A549 [10]; 2.8% in the test with A549 [11]; 7.75% in the test on A549 [12]; 39.7% in the test with A549 [13]. For the same compound, the Activity with A549 [14] was 0.4%; in the test on A549 [15] it was 0.25%; in the test on A549 [16] it was 0.15%; in the test with A549 [17], “Dose-dependent effect”; with A549 [18], “Dose-dependent effect”. The outcome with A549 [20] and in the test with A549 [21] was inactive.

Broadly, the IC50 is the concentration at which inhibition is half-maximal.
